ChEMBL document CHEMBL2086357 (Eur J Med Chem, 2012)

Columns and labels:
LoVo = test: Antiproliferative activity against human LoVo cells after 96 hrs by MTT assay; type: functional
MCF7 = test: Antiproliferative activity against human MCF7 cells after 96 hrs by MTT assay; type: functional; details: MCF7, 96 h
PC-3 = test: Antiproliferative activity against human PC3 cells after 96 hrs by MTT assay; type: functional; details: PC-3, 96 h
A549 = test: Antiproliferative activity against human A549 cells after 96 hrs by MTT assay; type: functional; details: A549, 96 h
[1] = target: Cyclin-dependent kinase 2/cyclin A (Homo sapiens) (UniProt P24941+P20248+P78396); test: Inhibition of recombinant CDK2/cyclin A expressed in Sf21 cells using histone H1 as substrate at 10 uM after 10 mins by scintillation counting in presence of [32P]ATP
Procedure, shortened: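 CDK2/cyclin A was combined on ice with histone H1 substrate in kit buffer, then inhibitor was added. Prediluted ³²P-ATP with MgCl2 and cold ATP was added, and tubes were shaken for 10 min at 30 °C. Aliquots were spotted on phosphocellulose paper, washed three times in 0.75% phosphoric acid, rinsed in acetone and counted by scintillation. Percent inhibition versus an untreated control is the mean of duplicate experiments.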

[2] = Inhibition of starfish CDK1/cyclin B using histone H1 as substrate after 10 mins in presence of [gamma32P}ATP; parameters: species or system Asteroidea
Jurkat = test: Inhibition of PMA- and PHA-stimulated IL2 production in human Jurkat T cells incubated for 30 mins prior to PMA- and PHA-stimulation by competitive enzyme immunoassay; type: functional, cell-based
CCRF-CEM = test: Growth inhibition of human CCRF-CEM cells up to 48 hrs by trypan blue exclusion assay; type: functional
[3] = Drug degradation in DMEM cell culture medium assessed as (E)-5-(Hydroxyimino)-10-methyl-2,3,4,5-tetrahydroazepino[3,4-b]indol-1(10H)-one at 10 to 100 nmol after 7 days by NMR analysis; type: physicochemical; details: 168 h
Procedure, shortened: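 Two solutions of the compound in cell culture medium (10 and 100) were held at 37 °C for seven days. They were then extracted with ethyl acetate, and breakdown was assessed by NMR.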

[4] = target: Cyclin-dependent kinase 2/cyclin A (Homo sapiens, UniProt P24941); test: Inhibition of CDK2/cyclin A; type: protein-complex assay
[5] = target: Cyclin-dependent kinase 2/cyclin E1 (Homo sapiens, UniProt P24941); test: Inhibition of CDK2/cyclin E; type: protein-complex assay

Compound	GI50 (LoVo)	GI50 (MCF7)	GI50 (PC-3)	GI50 (A549)	inhibition [1]	other results
O=C1CCNC(=O)c2[nH]ccc21 [ALDISIN]	> 100 µM	> 100 µM	> 100 µM	> 100 µM	–	–
Cn1c(Br)c(Br)c2c1C(=O)NCC/C2=N\OCc1ccccc1	–	–	–	–	22%	–
O=C1Cc2c([nH]c3ccc(Br)cc23)-c2ccccc2N1 [KENPAULLONE]	–	–	–	–	–	IC50 [2]: 0.4 µM
Nc1nc(C2=C3C(=Nc4ccccc43)C(=O)NCC2)c(O)[nH]1	–	–	–	–	–	IC50 (Jurkat): 3.5 µM; GI50 (CCRF-CEM): 1.7 µM
Cn1c2c(c3ccccc31)/C(=N/OCc1ccccc1)CCNC2=O	–	–	–	–	–	Drug degradation [3]: 50%
Cn1c(Br)c(Br)c2c1C(=O)NCC/C2=N\OCC1CCCCC1	–	–	–	–	13%	–
Cn1c2c(c3ccccc31)/C(=N/O)CCNC2=O	51.3 µM	> 100 µM	> 100 µM	> 100 µM	–	–
NC1=NC(=O)/C(=C2\CCNC(=O)c3[nH]c(Br)cc32)N1 [HYMENIALDISINE]	–	–	–	–	–	IC50 [4]: 0.07 µM; IC50 [5]: 0.04 µM
O=C1NCC/C(=N\OCc2ccccc2)c2c1[nH]c(Br)c2Br	–	–	–	–	0%	–
O=C1NCC/C(=N\O)c2c1[nH]c1ccc(Br)cc21	27.2 µM	54.6 µM	46.2 µM	63.3 µM	45%	–
Cn1c2c(c3ccccc31)/C(=N/OCC1CCCCC1)CCNC2=O	20.5 µM	23.3 µM	29.1 µM	32.1 µM	12%	Drug degradation [3]: Not Active
O=C1NCCC(=O)c2c1[nH]c1ccccc21	36.9 µM	> 100 µM	> 100 µM	97.7 µM	–	–
O=C1NCC/C(=N\OCc2ccccc2)c2c1[nH]c1ccccc21	24.3 µM	28.1 µM	23.4 µM	34.9 µM	32%	–
Cn1c2c(c3ccccc31)C(=O)CCNC2=O	36.8 µM	> 100 µM	> 100 µM	> 100 µM	–	–
O=C1NCC/C(=N\O)c2c1[nH]c1ccccc21	40.5 µM	> 100 µM	> 100 µM	> 100 µM	–	–
